From ChEMBL document CHEMBL4354804, “Discovery of a New Isoxazole-3-hydroxamate-Based Histone Deacetylase 6 Inhibitor SS-208 with Antitumor Activity in Syngeneic Melanoma Mouse Models” (J Med Chem, 2019) come the findings set out here.

What is called IC50 is the point on the concentration scale where inhibition reaches its midpoint. For orientation: half-life means the time in which the quantity being followed falls by half.

One series has as its target T1, Histone deacetylase 8 (Homo sapiens, UniProt Q9BY41).
T1 sequence (Q9BY41 whole entry): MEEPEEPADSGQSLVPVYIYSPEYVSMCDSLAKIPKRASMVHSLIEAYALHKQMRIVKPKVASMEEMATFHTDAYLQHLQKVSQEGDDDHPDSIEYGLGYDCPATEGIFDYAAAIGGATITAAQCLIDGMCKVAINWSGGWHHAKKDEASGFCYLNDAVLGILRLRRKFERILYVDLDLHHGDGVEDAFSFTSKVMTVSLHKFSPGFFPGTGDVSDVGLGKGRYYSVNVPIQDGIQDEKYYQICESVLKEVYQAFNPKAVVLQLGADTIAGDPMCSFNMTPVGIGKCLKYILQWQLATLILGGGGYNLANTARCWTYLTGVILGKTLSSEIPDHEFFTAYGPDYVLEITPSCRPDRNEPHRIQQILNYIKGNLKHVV
Put plainly: Inhibition of recombinant human HDAC8 expressed in HEK293T/17 cells using Boc-Lys(TFA)-AMC as substrate preincubated for 10 mins followed by substrate addition and measured after 30 mins by fluorescence-based assay. In short, it runs like this:
(§1)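 Human HDACs expressed as Strep-tagged fusions in transiently transfected HEK293/T17 cells, purified by Strep-Tactin. Substrate at 10 µM: Ac-GAK(Ac)-AMC for HDAC1/6, Boc-Lys(TFA)-AMC for the others. Reaction 30 min at 37 °C, trypsin stop, fluorescence 365/440 nm. 10-point 3-fold series from 100 µM, mean of two experiments.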

The target of series [1] is T2, Protein deacetylase HDAC6 (Homo sapiens, UniProt Q9UBN7).
T2 sequence (Q9UBN7 whole entry): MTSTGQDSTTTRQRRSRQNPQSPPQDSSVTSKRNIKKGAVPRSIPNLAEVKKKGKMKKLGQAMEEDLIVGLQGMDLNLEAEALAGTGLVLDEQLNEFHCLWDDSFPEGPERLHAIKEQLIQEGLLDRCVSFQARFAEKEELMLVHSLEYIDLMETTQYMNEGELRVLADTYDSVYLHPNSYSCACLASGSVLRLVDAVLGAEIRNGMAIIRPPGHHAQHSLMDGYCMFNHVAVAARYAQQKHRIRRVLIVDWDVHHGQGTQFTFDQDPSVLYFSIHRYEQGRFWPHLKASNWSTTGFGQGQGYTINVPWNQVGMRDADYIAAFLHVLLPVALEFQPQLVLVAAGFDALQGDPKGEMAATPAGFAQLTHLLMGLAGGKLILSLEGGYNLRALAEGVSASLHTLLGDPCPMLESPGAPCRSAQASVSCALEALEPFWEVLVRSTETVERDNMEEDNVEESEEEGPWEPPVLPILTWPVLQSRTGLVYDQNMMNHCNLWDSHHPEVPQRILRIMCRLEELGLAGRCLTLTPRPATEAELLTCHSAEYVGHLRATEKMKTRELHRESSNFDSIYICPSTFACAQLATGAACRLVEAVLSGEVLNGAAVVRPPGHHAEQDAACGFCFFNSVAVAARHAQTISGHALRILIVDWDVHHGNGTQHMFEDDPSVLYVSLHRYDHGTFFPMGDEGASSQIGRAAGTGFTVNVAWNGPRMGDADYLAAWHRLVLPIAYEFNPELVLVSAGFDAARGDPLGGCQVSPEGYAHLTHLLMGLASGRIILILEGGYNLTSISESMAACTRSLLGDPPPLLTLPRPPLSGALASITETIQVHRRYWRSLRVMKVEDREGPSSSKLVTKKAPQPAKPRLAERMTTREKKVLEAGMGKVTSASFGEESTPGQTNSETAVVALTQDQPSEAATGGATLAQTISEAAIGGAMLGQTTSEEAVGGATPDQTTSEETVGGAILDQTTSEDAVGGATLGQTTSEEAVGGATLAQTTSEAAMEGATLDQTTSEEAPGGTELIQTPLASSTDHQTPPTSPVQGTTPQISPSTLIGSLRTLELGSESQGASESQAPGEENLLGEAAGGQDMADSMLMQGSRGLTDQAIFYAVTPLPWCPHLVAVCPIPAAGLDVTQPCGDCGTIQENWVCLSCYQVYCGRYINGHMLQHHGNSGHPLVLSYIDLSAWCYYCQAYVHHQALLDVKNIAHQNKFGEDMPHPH
Put plainly: Inhibition of recombinant N-terminal GST-tagged human HDAC6 (1 to 1215 residues) expressed in baculovirus infected sf9 insect cells using p53 (379 to 382 residues) derived fluorogenic peptide RHKKAc as substrate preincubated for 5 to 10 mins followed by substrate addition and further incubated for 2 hrs by fluorescence assay.

Series [2] has as its target T2, Protein deacetylase HDAC6. Put plainly: Inhibition of recombinant human HDAC6 expressed in HEK293T/17 cells using Ac-GAK(Ac)-AMC as substrate preincubated for 10 mins followed by substrate addition and measured after 30 mins by fluorescence-based assay.
The target in another series is T3, Histone deacetylase 11 (Homo sapiens, UniProt Q96DB2).
T3 sequence (Q96DB2 whole entry): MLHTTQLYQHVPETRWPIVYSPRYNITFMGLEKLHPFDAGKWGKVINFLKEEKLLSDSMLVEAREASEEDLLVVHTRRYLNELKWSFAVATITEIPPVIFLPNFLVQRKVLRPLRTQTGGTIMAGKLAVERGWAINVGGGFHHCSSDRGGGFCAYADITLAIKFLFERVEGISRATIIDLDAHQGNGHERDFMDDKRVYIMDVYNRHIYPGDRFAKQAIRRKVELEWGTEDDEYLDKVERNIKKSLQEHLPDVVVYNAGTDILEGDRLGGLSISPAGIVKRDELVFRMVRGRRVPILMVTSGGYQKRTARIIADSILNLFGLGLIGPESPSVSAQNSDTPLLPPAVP
Put plainly: Inhibition of recombinant human HDAC11 expressed in HEK293T/17 cells using Boc-Lys(TFA)-AMC as substrate preincubated for 10 mins followed by substrate addition and measured after 30 mins by fluorescence-based assay. Put shortly: as §1

In another series the target is Histone deacetylase 9 (Homo sapiens, UniProt Q9UKV0). Put plainly: Inhibition of recombinant human HDAC9 expressed in HEK293T/17 cells using Boc-Lys(TFA)-AMC as substrate preincubated for 10 mins followed by substrate addition and measured after 30 mins by fluorescence-based assay. In short, it runs like this:
as §1

The next series deals with Histone deacetylase 5 (Homo sapiens, UniProt Q9UQL6). Put plainly: Inhibition of recombinant human HDAC5 expressed in HEK293T/17 cells using Boc-Lys(TFA)-AMC as substrate preincubated for 10 mins followed by substrate addition and measured after 30 mins by fluorescence-based assay. Put shortly:
as §1

Series [3] concerns the target T4, Histone deacetylase 1 (Homo sapiens, UniProt Q13547). Put plainly: Inhibition of recombinant full length C-terminal His/FLAG tagged human HDAC1 (1 to 482 residues) expressed in baculovirus infected sf9 insect cells using p53 (379 to 382 residues) derived fluorogenic peptide RHKKAc as substrate preincubated for 5 to 10 mins followed by substrate addition and further incubated for 2 hrs by fluorescence assay.

The target in another series is Histone deacetylase 4 (Homo sapiens, UniProt P56524). Put plainly: Inhibition of recombinant human HDAC4 expressed in HEK293T/17 cells using Boc-Lys(TFA)-AMC as substrate preincubated for 10 mins followed by substrate addition and measured after 30 mins by fluorescence-based assay. In short, it runs like this: as §1
The target of series [4] is T4, Histone deacetylase 1. Put plainly: Inhibition of recombinant human HDAC1 expressed in HEK293T/17 cells using Ac-GAK(Ac)-AMC as substrate preincubated for 10 mins followed by substrate addition and measured after 30 mins by fluorescence-based assay. Put shortly: as §1
The target in series [5] is T4, Histone deacetylase 1. Put plainly: Inhibition of human recombinant HDAC1 using fluorogenic HDAC substrate by fluorescence assay. In short, it runs like this: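 Human full-length recombinant HDAC1 expressed in Sf9 cells via baculovirus. Substrate was the fluorogenic acetylated p53 379-382 peptide RHKKAc (50 µM) in pH 8.0 Tris buffer with NaCl, KCl, MgCl2, BSA and 1% DMSO final. Enzyme and compound were preincubated 5-10 min, then reacted 2 h at 30 °C. Developer plus TSA stopped the reaction; endpoint fluorescence was read.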

Series [6] is described as follows: Cytotoxicity against mouse SM1 cells at 100 nM by ApoTox-Glo triplex assay. The format is cell-based. The conditions noted are these: 0.1 µM. In short, it runs like this: (§2)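 SM1 cells treated with HDAC inhibitors, with pan-HDACi and assay controls on every plate. ApoTox-Glo triplex readout: viability fluorescence 400Ex/505Em, cytotoxicity fluorescence 485Ex/520Em, then caspase 3/7 reagent read by luminescence for apoptosis.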

Series [7] can be described thus: Induction of apoptosis in mouse SM1 cells at 100 nM by caspase3/7 reagent based luminescence assay. The format is cell-based. To be noted: 0.1 µM. Put shortly: as §2
For series [8], the species on record is Homo sapiens. Put plainly: Selectivity index, ratio of IC50 for inhibition of human recombinant HDAC1 using fluorogenic substrate incubated for 15 mins by fluorescence assay to IC50 for inhibition of human recombinant HDAC6 using fluorogenic substrate incubated for 30 mins by fluorescence assay.
The target of series [9] is T2, Protein deacetylase HDAC6. Put plainly: Inhibition of human recombinant HDAC6 using fluorogenic substrate incubated for 30 mins by fluorescence assay.
In series [10] the target is T4, Histone deacetylase 1. Put plainly: Inhibition of human recombinant HDAC1 using fluorogenic substrate incubated for 15 mins by fluorescence assay.
Series [11] deals with Salmonella typhimurium. Put plainly: Genotoxicity against Salmonella Typhimurium TA97A assessed as revertant colonies at 0.075 to 250 ug/well in presence of mammalian microsomal enzyme S9 mix by Ames test. It is filed as toxicity, organism-based. The conditions noted are these: salmonella enterica subsp. enterica serovar typhimurium. (In general: In the Ames test, an excess of revertant colonies over the control signals mutagenicity.)

Series [12] has as its system Salmonella typhimurium. Put plainly: Genotoxicity against Salmonella Typhimurium TA1537 assessed as revertant colonies at 0.075 to 250 ug/well by Ames test. It is filed as toxicity, organism-based. To be noted: salmonella enterica subsp. enterica serovar typhimurium.
Series [13] relates to Salmonella typhimurium. Put plainly: Genotoxicity against Salmonella Typhimurium TA1537 assessed as revertant colonies at 0.075 to 250 ug/well in presence of mammalian microsomal enzyme S9 mix by Ames test. The format is toxicity, organism-based. To be noted: salmonella enterica subsp. enterica serovar typhimurium.
Series [14] in a line: Half life in mouse liver microsomes in presence of NADPH. The format is ADME, Microsome. In short, it runs like this:
(§3)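 Liver microsomal stability in mouse and human microsomes with NADPH; half-life in minutes.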
(In general: Liver microsomes are a subcellular fraction often used to study metabolism.)

A short description of series [15]: Half life in human liver microsomes in presence of NADPH. It is filed as ADME, Microsome. In short, it runs like this:
as §3

The species named for series [16] is Homo sapiens. Put plainly: Selectivity index, ratio of IC50 for recombinant full length C-terminal His/FLAG tagged human HDAC1 (1 to 482 residues) expressed in baculovirus infected sf9 insect cells using p53 (379 to 382 residues) derived fluorogenic peptide RHKKAc as substrate preincubated for 5 to 10 mins followed by ….
For series [17], the system named is Salmonella typhimurium. Put plainly: Genotoxicity against Salmonella Typhimurium TA97A assessed as revertant colonies at 0.075 to 250 ug/well by Ames test. The format is toxicity, organism-based. To be noted: salmonella enterica subsp. enterica serovar typhimurium.

T4 sequence (Q13547 whole entry, the tested form may be a part): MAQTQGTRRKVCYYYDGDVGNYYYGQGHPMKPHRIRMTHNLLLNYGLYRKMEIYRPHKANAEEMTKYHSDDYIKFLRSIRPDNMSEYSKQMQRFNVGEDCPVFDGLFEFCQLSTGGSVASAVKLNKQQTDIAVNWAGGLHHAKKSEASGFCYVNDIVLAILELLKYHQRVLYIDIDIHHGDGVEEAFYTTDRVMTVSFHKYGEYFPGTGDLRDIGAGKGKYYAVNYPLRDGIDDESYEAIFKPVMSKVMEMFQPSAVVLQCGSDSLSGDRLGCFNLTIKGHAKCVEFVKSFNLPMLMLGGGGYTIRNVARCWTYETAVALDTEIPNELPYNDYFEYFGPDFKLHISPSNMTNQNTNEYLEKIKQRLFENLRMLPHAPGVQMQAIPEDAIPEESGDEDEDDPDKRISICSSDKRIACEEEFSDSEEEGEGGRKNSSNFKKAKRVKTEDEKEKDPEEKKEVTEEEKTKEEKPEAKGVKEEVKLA
Histone deacetylase 9, sequence (Q9UKV0 whole entry): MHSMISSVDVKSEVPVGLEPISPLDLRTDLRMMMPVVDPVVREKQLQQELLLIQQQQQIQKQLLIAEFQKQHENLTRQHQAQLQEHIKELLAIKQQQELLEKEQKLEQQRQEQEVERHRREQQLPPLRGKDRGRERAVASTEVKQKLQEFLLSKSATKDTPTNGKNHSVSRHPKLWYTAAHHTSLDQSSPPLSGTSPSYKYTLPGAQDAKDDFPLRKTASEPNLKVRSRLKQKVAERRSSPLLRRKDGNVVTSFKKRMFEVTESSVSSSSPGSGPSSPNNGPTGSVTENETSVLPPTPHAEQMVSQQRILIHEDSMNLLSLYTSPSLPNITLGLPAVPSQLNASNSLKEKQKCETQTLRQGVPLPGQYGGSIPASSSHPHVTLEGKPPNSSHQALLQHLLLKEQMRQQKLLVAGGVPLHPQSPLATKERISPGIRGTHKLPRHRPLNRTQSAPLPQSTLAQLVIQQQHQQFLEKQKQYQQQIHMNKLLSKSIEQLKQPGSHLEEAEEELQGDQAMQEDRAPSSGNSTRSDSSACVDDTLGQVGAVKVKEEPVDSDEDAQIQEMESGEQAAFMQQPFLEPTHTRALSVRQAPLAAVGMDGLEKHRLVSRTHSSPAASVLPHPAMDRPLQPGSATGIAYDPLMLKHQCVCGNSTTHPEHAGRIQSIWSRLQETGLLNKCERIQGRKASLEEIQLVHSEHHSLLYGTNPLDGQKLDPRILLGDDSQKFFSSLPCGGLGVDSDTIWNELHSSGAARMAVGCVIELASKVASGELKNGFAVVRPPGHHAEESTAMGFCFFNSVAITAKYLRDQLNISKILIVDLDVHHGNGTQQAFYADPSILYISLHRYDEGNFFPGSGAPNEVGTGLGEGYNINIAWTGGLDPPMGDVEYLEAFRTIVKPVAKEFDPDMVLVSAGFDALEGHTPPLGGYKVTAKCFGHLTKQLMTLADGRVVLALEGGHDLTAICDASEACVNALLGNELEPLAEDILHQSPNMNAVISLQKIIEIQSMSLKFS
Histone deacetylase 5, sequence (Q9UQL6 whole entry): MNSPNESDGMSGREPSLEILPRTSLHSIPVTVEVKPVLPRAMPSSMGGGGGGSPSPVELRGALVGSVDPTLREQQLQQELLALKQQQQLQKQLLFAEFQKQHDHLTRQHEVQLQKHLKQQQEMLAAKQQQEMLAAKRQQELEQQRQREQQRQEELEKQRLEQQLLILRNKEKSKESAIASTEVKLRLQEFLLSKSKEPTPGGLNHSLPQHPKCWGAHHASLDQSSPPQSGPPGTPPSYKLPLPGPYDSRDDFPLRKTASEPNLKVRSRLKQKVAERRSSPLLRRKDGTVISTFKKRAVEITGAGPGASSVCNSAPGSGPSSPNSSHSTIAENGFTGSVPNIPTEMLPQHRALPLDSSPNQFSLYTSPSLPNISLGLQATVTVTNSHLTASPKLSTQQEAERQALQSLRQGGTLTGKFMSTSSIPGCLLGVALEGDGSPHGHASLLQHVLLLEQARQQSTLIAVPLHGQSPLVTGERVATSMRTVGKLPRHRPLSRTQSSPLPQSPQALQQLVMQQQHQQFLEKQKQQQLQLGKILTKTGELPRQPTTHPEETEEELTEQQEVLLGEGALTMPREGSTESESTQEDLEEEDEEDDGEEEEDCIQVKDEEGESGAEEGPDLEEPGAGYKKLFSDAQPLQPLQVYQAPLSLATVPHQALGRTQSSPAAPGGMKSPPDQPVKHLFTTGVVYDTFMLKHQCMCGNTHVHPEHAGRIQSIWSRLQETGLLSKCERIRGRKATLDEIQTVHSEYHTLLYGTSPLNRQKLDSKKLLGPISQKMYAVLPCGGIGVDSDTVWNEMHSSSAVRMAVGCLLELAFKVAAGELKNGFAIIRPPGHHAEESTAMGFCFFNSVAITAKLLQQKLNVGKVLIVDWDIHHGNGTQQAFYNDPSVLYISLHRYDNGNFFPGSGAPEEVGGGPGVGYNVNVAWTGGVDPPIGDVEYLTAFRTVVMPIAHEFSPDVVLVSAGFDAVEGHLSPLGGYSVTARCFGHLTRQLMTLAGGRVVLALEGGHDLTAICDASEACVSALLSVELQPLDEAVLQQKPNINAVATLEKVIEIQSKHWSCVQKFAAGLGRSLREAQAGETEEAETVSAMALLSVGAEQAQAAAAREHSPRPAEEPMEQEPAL
Histone deacetylase 4, sequence (P56524 whole entry): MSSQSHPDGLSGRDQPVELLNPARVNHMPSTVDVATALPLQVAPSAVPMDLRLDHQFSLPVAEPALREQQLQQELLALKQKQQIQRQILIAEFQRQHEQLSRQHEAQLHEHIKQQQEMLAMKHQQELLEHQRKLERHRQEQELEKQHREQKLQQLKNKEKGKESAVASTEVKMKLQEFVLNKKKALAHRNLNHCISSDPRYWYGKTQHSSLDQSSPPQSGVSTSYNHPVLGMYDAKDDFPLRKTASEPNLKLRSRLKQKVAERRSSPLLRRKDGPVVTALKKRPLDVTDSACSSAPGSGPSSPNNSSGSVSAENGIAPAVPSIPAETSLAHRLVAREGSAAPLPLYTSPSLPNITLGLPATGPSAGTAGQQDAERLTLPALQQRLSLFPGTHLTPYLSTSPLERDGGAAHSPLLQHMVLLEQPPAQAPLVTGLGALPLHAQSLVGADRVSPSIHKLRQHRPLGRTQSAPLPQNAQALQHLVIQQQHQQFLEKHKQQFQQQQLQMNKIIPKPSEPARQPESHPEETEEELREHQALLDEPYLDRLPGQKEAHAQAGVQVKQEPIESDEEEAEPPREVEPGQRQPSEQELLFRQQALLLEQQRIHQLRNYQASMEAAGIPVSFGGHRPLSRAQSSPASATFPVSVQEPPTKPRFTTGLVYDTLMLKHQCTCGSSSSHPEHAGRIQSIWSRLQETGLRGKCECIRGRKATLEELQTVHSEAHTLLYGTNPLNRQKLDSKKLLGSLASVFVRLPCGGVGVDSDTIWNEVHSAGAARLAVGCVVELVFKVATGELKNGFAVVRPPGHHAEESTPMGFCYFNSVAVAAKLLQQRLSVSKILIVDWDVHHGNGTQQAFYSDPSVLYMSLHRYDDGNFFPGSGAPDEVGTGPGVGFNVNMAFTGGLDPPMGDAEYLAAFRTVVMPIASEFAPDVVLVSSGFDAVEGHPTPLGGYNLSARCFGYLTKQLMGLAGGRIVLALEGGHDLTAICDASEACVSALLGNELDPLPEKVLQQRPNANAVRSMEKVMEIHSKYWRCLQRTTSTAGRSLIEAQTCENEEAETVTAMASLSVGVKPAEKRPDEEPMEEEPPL

With `O=C(NO)c1ccc(CNC(=O)c2ccc(Cl)c(Cl)c2)cc1`, the IC50 came out at 920 nM at Histone deacetylase 8; 28 nM in [1]; 2 nM in series [2]; 1050 nM on Histone deacetylase 11; 3070 nM on Histone deacetylase 9; 3120 nM on Histone deacetylase 5. Moreover, the IC50 on Histone deacetylase 1 [3] stood at 200 nM; on Histone deacetylase 4, 3530 nM; on Histone deacetylase 1 [4], 34 nM.

In the case of `CN(Cc1ccc(C(=O)NO)cc1F)CC12CC3CC(CC(C3)C1)C2`, the IC50 on Histone deacetylase 1 [5] is > 1000 nM.

As for `Cc1[nH]c2ccccc2c1CCNCc1ccc(/C=C/C(=O)NO)cc1` [PANOBINOSTAT], the Activity entry in series [6] and in [7] was “Toxic” each time.

In the case of `O=C(NO)c1ccc(CNCc2csc3ccccc23)cc1`, the Ratio IC50 in the series listed under Homo sapiens [8] came out at 535. Further, the values for the IC50 (in [9]; at Histone deacetylase 1 [10]) were 14 nM and 7500 nM, respectively.

Regarding `CC(C)(C)OC(=O)Nc1ccc(-c2cc(C(=O)NCCc3cc(C(=O)NO)no3)no2)cc1`, the Activity result in the series with Salmonella typhimurium [11], with Salmonella typhimurium [12], in the series with Salmonella typhimurium [13] and in the series on Salmonella typhimurium [17] was “Non-Toxic” throughout. The half-life in [14] amounted to 16 min; in series [15] it was 85 min. The Ratio IC50 in the series filed under Homo sapiens [16] worked out at 2820.
